From ChEMBL document CHEMBL1156883, “Low molecular weight antagonists of the myelin-associated glycoprotein: synthesis, docking, and biological evaluation” (J Med Chem, 2010)

Columns and labels:
[1] = biological target: T1, Myelin-associated glycoprotein (Mus musculus) (UniProt P20917); experiment: Inhibition of mouse MAGd1-3Fc expressed in CHO-Lec 3.2.8.1 cells by hepten inhibition assay relative to sodium-(2R,4S,5R,6R)-5-acetamido-2-(benzyloxy)-6-((1S,2R)-3-(4-chlorobenzamido)-1,2-dihydroxypropyl)-4-hydroxytetrahydro-2H-pyran-2-carboxylate; format: cell-based
T1 sequence (whole entry): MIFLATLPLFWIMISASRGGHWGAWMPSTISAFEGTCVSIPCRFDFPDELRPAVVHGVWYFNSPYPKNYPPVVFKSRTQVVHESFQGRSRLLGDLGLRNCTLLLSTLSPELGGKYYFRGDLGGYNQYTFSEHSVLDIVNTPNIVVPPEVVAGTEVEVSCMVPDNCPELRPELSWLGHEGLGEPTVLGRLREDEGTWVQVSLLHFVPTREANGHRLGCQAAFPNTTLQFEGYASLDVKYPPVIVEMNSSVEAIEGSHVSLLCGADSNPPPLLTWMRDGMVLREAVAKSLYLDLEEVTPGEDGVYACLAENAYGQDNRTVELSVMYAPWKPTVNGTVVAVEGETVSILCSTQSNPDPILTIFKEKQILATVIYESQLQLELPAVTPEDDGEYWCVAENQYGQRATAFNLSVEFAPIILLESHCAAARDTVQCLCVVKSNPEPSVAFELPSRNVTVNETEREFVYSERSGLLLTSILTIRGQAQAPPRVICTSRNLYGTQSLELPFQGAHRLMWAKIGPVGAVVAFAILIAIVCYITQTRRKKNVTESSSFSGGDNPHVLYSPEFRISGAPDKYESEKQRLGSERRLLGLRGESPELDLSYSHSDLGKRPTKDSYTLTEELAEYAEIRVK
Method in brief: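 Fetuin-coated microtiter plates. Murine MAGd1-3-Fc (from CHO-Lec 3.2.8.1, dialyzed into 10 mM phosphate pH 7.4) bound in the presence of 7-8 inhibitor concentrations, in triplicate. Bound protein detected with alkaline phosphatase-labeled anti-Fc, read as initial rate of fluorescein release from fluorescein diphosphate. IC50 from binding curves converted to rIC50. At least three independent titrations.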

[2] = biological target: T2, Myelin-associated glycoprotein (Mus musculus, UniProt P20917); experiment: Binding affinity to mouse MAGd1-3Fc expressed in CHO-Lec 3.2.8.1 cells by SPR analysis
T2 sequence (P20917 whole entry): T1 sequence (whole entry)
Method in brief: (§1)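 Murine MAGd1-3-Fc (purified from CHO-Lec 3.2.8.1 supernatant) captured at 30-40 μg/mL to about 2000 RU on protein A, which was amine-coupled to a CM5 chip. Runs at 25 °C, 20 μL/min, with 1 min injection and 1 min dissociation. Ten-fold dilution series in duplicate, double blank referenced. Negative sensorgrams mirrored; equilibrium KD.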

[3] = Octanol-water distribution coefficient, log D at pH 7.4 by shake-flask technique; format: physicochemical
[4] = biological target: T2, Myelin-associated glycoprotein; experiment: Binding affinity to mouse MAGd1-3Fc expressed in CHO-Lec 3.2.8.1 cells by biocore; format: cell-based; method in brief: as §1
[5] = biological target: T2, Myelin-associated glycoprotein; experiment: Binding affinity to mouse MAGd1-3Fc expressed in CHO-Lec 3.2.8.1 cells under HBS-EP condition by CM5 chip SPR analysis; method in brief: as §1
[6] = biological target: T2, Myelin-associated glycoprotein; experiment: Binding affinity to mouse MAGd1-3Fc expressed in CHO-Lec 3.2.8.1 cells under HEPES condition by CM5 chip SPR analysis
Method in brief: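 Murine MAGd1-3-Fc captured on protein A on a CM5 chip. Running buffer carried 50 mM instead of 10 mM HEPES to raise buffer capacity. SPR at 25 °C, 20 μL/min, 1 min injection and 1 min dissociation, double blank referenced. KD taken at equilibrium from mirrored sensorgrams.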

[7] = biological target: T2, Myelin-associated glycoprotein; experiment: Binding affinity to mouse MAGd1-3Fc expressed in CHO-Lec 3.2.8.1 cells under NaCl condition by CM5 chip SPR analysis
Method in brief: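 SPR on a CM5 chip with protein A-captured murine MAGd1-3-Fc. Salt was raised to 150-500 mM NaCl to exclude ionic repulsion. Runs at 25 °C, 20 μL/min, 1 min contact and 1 min dissociation, double blank referenced. Equilibrium KD from mirrored sensorgrams.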

[8] = biological target: T2, Myelin-associated glycoprotein; experiment: Binding affinity to mouse MAGd1-3Fc expressed in CHO-Lec 3.2.8.1 cells under carboxymethyl-dextran sodium salt condition by CM5 chip SPR analysis
Method in brief: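 Dextran (1 mg/mL) added to the running buffer to test nonspecific binding to the matrix. Murine MAGd1-3-Fc captured via protein A on a CM5 chip. Runs at 25 °C, 20 μL/min, 1 min injection and 1 min dissociation. Equilibrium KD from mirrored sensorgrams.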

[9] = biological target: T2, Myelin-associated glycoprotein; experiment: Binding affinity to mouse MAGd1-3Fc expressed in CHO-Lec 3.2.8.1 cells under HBS-EP condition by CM4 chip SPR analysis
Method in brief: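 Protein A was amine-coupled to a CM4 chip (lower carboxylate density) and murine MAGd1-3-Fc captured on it. Run in HBS-EP at 25 °C, 20 μL/min, with 1 min association and 1 min dissociation. Ten-fold dilution series in duplicate, double blank referenced. Negative sensorgrams mirrored to give equilibrium KD.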

[10] = Stability in artificial cerebrospinal fluid at 37 degC […]; format: physicochemical; conditions: read-out: Stability
[11] = Stability in buffer solution at 37 degC after 19 hrs; format: physicochemical; conditions: read-out: Stability
[12] = biological target: T1, Myelin-associated glycoprotein (Mus musculus); experiment: Relative binding affinity to mouse MAGd1-3Fc expressed in CHO-Lec 3.2.8.1 cells by NMR analysis relative to compound 4

Ratio [1] | Kd [2] [µM] | logD [3] | Structure (SMILES) | further results
0.5 | 4.3 | 0.53 | CC(=O)N[C@H]1[C@H]([C@@H](O)[C@H](O)CNC(=O)c2ccc(Cl)cc2)O[C@@](OCc2cccc(Cl)c2Cl)(C(=O)O)C[C@@H]1O | 
2.65 | 33.9 |  | CC(=O)N[C@H]1[C@H]([C@@H](O)[C@H](O)CNC(=O)c2cccc(Cl)c2)O[C@@](OCc2ccccc2)(C(=O)O)C[C@@H]1O | 
1.61 | 19.2 |  | CC(=O)N[C@H]1[C@H]([C@@H](O)[C@H](O)CNC(=O)c2ccc(Cl)c(Cl)c2)O[C@@](OCc2ccccc2)(C(=O)O)C[C@@H]1O | 
1.3 | 15 | 0.36 | CC(=O)N[C@H]1[C@H]([C@@H](O)[C@H](O)CNC(=O)c2ccc(Cl)cc2)O[C@@](OCc2ccc(Cl)cc2)(C(=O)O)C[C@@H]1O | 
1.5 | 26 |  | CC(=O)N[C@H]1[C@H]([C@@H](O)[C@H](O)CNC(=O)c2ccccc2)O[C@@](OCc2ccccc2)(C(=O)O)C[C@@H]1O | Kd [5]: 21.8 µM; Kd [6]: 17.6 µM; Kd [7]: 14.9 µM; Kd [8]: 17.8 µM; Kd [9]: 20 µM
0.74 | 11.6 | 0.58 | CC(=O)N[C@H]1[C@H]([C@@H](O)[C@H](O)CNC(=O)c2ccc(Cl)cc2)O[C@@](OCc2ccc3ccccc3c2)(C(=O)O)C[C@@H]1O | 
1 | 17 |  | CC(=O)N[C@H]1[C@H]([C@@H](O)[C@H](O)CNC(=O)c2ccc(Cl)cc2)O[C@@](OCc2ccccc2)(C(=O)O)C[C@@H]1O | 
1.2 | 13 | -0.11 | CC(=O)N[C@H]1[C@H]([C@@H](O)[C@H](O)CNC(=O)c2ccc(Cl)cc2)O[C@@](OCc2ccc(F)cc2)(C(=O)O)C[C@@H]1O | 

Continued, compound first:

Structure (SMILES) | Ratio [1] | Kd [2] [µM] | logD [3] | further results
CO[C@]1(C(=O)O)C[C@H](O)[C@@H](NC(C)=O)[C@H]([C@@H](O)[C@H](O)CNC(=O)c2ccccc2)O1 | 18 | 137 |  | Kd [4]: 137 µM
O=C(CCl)N[C@H]1[C@H]([C@@H](O)[C@H](O)CNC(=O)c2ccc(Cl)cc2)O[C@@](OCc2cccc(F)c2F)(C(=O)O)C[C@@H]1O | 0.07 | 2.1 | 0.35 | 
CC(=O)N[C@H]1[C@H]([C@@H](O)[C@H](O)CNC(=O)c2ccc(Cl)cc2)O[C@@](OCc2c(F)c(F)c(F)c(F)c2F)(C(=O)O)C[C@@H]1O | 0.26 | 6.1 | -0.11 | 
O=C(NC[C@@H](O)[C@H](O)[C@@H]1O[C@@](OCc2cccc(F)c2F)(C(=O)O)C[C@H](O)[C@H]1NS(=O)(=O)c1ccccc1[N+](=O)[O-])c1ccc(Cl)cc1 | 0.05 | 1.4 | 0.87 | 
CS(=O)(=O)N[C@H]1[C@H]([C@@H](O)[C@H](O)CNC(=O)c2ccc(Cl)cc2)O[C@@](OCc2cccc(F)c2F)(C(=O)O)C[C@@H]1O | 0.6 | 17 | -0.17 | 
CC(=O)N[C@H]1[C@H]([C@@H](O)[C@H](O)CNC(=O)c2ccccc2)O[C@@](OCc2c[nH]nn2)(C(=O)O)C[C@@H]1O | 0.74 | 11.7 |  | 
O=C(NC[C@@H](O)[C@H](O)[C@@H]1O[C@@](OCc2cccc(F)c2F)(C(=O)O)C[C@H](O)[C@H]1NC(=O)C1CCC1)c1ccc(Cl)cc1 | 0.14 | 5.8 | 0.75 | 
O=C(NC[C@@H](O)[C@H](O)[C@@H]1O[C@@](OCc2cccc(F)c2F)(C(=O)O)C[C@H](O)[C@H]1NC(=O)C1CC1)c1ccc(Cl)cc1 | 0.1 | 4.1 | 0.31 | 
O=C(CF)N[C@H]1[C@H]([C@@H](O)[C@H](O)CNC(=O)c2ccc(Cl)cc2)O[C@@](OCc2cccc(F)c2F)(C(=O)O)C[C@@H]1O | 0.02 | 0.5 | -0.26 | remaining [10]: 95%; remaining at 19 h [11]: 95%
CC(=O)N[C@H]1[C@H]([C@@H](O)[C@H](O)CNC(=O)c2ccc(Cl)cc2)O[C@@](OCc2cccc(F)c2F)(C(=O)O)C[C@@H]1O | 0.3 | 2.4 | -0.27 | remaining [10]: 95%; remaining at 19 h [11]: 95%; Ratio [12]: 34.4
COCC(=O)N[C@H]1[C@H]([C@@H](O)[C@H](O)CNC(=O)c2ccc(Cl)cc2)O[C@@](OCc2cccc(F)c2F)(C(=O)O)C[C@@H]1O | 0.14 | 2.3 | 0.06 | 
O=C(O)N[C@H]1[C@H]([C@H](O)[C@H](O)CNC(=O)c2ccc(Cl)cc2)O[C@@](O[C@H]2[C@@H](O)[C@@H](CO)O[C@@H](O[C@@H]3CCO[C@H](COCc4ccc(-c5ccccc5)cc4)[C@@H]3O)[C@@H]2O)(C(=O)O)C[C@@H]1O | 0.52 | 2.83 |  | 
